PAFAH2 inh – PAFAH2 enzyme inhibitors, primary screen, biochemical, fluorescence polarization, human | AID 492956, 2010 | Platelet-activating factor acetylhydrolase 2, cytoplasmic (Homo sapiens), Q99487 | actives 0.99% (n = 340,000) | inhibition, % at 3.39 µM | recombinant PAFAH2, FP-rhodamine activity probe;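 active = inhibition above the mean over all tested compounds plus 3 SD, cut at about 30% in these data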;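 note: inhibitors block probe labeling of enzyme so polarization drops; 0% = enzyme with DMSO and 100% = wells lacking PAFAH2 protein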
pPAFAH FP inh – pPAFAH enzyme inhibitors, primary screen, biochemical, fluorescence polarization, human; Platelet-activating factor acetylhydrolase (Homo sapiens), Q13093; recombinant pPAFAH, FP-rhodamine probe fluorescence polarization; inhibition, % at 3.39 µM; actives 1.5% (n = 330,000);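 active = inhibition above the mean inhibition across the screen plus 3 SD, cut at about 25% in these data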;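 note: inhibitors block binding of the rhodamine activity-based probe so polarization drops; 0% = enzyme with DMSO and 100% = wells lacking pPAFAH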
PAFAH1B2 inh – PAFAH1B2 enzyme inhibitors, primary screen, biochemical, fluorescence polarization, human; recombinant PAFAH1B2, FP-rhodamine activity probe; Platelet-activating factor acetylhydrolase IB subunit alpha2 (Homo sapiens), P68402; actives 1.2% (n = 340,000); inhibition, % at 3.39 µM;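 active = inhibition above the mean of all tested compounds plus 3 SD, cut at about 24% in these data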;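 note: 0% = enzyme with DMSO and 100% = wells lacking PAFAH1B2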
Target sequence (P68402 whole entry, looked up): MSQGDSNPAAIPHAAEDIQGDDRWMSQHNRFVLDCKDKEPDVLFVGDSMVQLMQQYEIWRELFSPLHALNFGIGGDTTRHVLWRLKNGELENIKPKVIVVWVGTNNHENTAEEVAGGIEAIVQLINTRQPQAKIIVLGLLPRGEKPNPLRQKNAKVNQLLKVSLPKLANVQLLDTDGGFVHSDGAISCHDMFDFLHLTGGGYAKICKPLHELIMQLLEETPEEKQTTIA
PAFAH1B3 inh – PAFAH1B3 enzyme inhibitors, primary screen, biochemical, fluorescence polarization, human; Platelet-activating factor acetylhydrolase IB subunit alpha1 (Homo sapiens), Q15102; recombinant PAFAH1B3, FP-rhodamine probe; inhibition, % at 3.39 µM; actives 0.28% (n = 340,000);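 active = inhibition above the screen-wide average of all tested compounds plus 3 SD, cut at about 25% in these data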;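 note: 0% = enzyme with DMSO only and 100% = wells lacking PAFAH1B3 protein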
Target sequence (Q15102 whole entry, looked up): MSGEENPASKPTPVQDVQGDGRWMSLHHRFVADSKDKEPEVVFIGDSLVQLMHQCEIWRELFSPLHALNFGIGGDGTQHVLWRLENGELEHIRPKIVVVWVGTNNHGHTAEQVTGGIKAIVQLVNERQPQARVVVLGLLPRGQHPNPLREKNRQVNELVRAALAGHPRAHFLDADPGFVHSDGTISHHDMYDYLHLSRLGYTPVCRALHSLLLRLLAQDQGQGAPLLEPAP
ARFGAP1 inh – inhibitors of rat ARFGAP1 GAP activity, primary screen, biochemical, fluorescence polarization, GDP tracer; actives 0.26% (n = 360,000); Arfgap1-stimulated ARF1 GTP hydrolysis, GDP FP detection; AID 651572, 2012; inhibition, % at 16.5 µM;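 active = inhibition above a per-plate limit, mean inhibition of low control wells plus 3 SD, cut at about 25% in these data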;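 note: 0% = DMSO wells with enzyme and 100% = wells lacking Arfgap1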
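Material – truncated rat Arfgap1 GAP domain · Buffer or medium – HEPES-based buffer, pH 7.5 · Reagent – human ARF1(Δ1-17)-GTP substrate · Dosing – 16.5 µM single point, 1.26% DMSO · Schedule – GTP hydrolysis reaction 2 h at 25 °C · Technique – GDP detection by fluorescence polarization · Benchmarks – No-Arfgap1 wells (100%) versus DMSO full-reaction wells (0%) · Repeats – single replicate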
ASAP1 inh – inhibitors of human ASAP1 ArfGAP activity, primary screen, biochemical, fluorescence polarization; inhibition, % at 16.5 µM; actives 0.19% (n = 360,000); ASAP1-stimulated ARF1 GTP hydrolysis, GDP FP detection; AID 624377, 2012; Arf-GAP with SH3 domain, ANK repeat and PH domain-containing protein 1 (Homo sapiens), …; in the data active = inhibition above about 25%;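 note: 0% = vehicle with enzyme and substrate and 100% = no enzyme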
PAFAH2 FP conf – PAFAH2 enzyme inhibitors, confirmation, biochemical, fluorescence polarization, human; actives 65% (n = 2,300); inhibition, % at 3.39 µM; AID 493030, 2011; shares compounds with PAFAH2 inh; recombinant PAFAH2, FP-rhodamine activity probe;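 active = mean inhibition over three repeats above a set limit taken from the earlier primary screen, cut at about 30% in these data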;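 note: inhibitor blocks binding of rhodamine activity probe so polarization falls; 0% = enzyme with DMSO and 100% = wells lacking PAFAH2 protein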
* hit, by the source's call; · = not tested or not shown. Compounds with a hit are over-represented: about 2.7% of the library has one in this group of screens.

SMILES | PAFAH2 inh | pPAFAH FP inh | PAFAH1B2 inh | PAFAH1B3 inh | ARFGAP1 inh | ASAP1 inh | PAFAH2 FP conf
Cn1cccc1C(=O)NC(=O)COC(=O)c1ccc(O)cc1 | 52* | -2 | 0 | 2 | 7 | 6 | 45*
Cc1cccc(C)c1NC(=O)CN(C)C(=O)c1ccc(OCc2ccccc2)cc1 | · | · | · | · | 4 | 5 | ·
CCOc1ncccc1C(=O)OCC(=O)c1ccc(Cl)s1 | 44* | 8 | 4 | 8 | 11 | -7 | 17
NC(=O)c1ccc(NCCc2cccs2)cc1 | · | · | · | · | 6 | 3 | ·
CC(C)=CC(=O)OCC(=O)Nc1ccc(SC(F)F)cc1 | 78* | 21 | 0 | 1 | 7 | -16 | 85*
Cc1ccc(NCN2C(=O)c3ccccc3C2=O)c(C)n1 | · | · | · | · | 7 | 3 | ·
C#CCN1C(=O)[C@]2(OC[C@@H]3Cc4ccccc4[C@@H]3C=C2C)c2ccccc21 | · | · | · | · | 8 | -2 | ·
NC(=O)c1ncn([C@@H]2O[C@H](C(=O)N[C@H](Cc3c[nH]c4ccccc34)C(=O)N3CCN(C(=O)C4CC4)CC3)[C@@H](O)[C@H]2O)n1 | · | · | · | · | 3 | 9 | ·
COc1ccccc1CC(=O)Nc1cc(Cl)ccc1O | 83* | 3 | 4 | 4 | -4 | -10 | 80*
Cc1c(Cl)cnc(NC(=O)COC(=O)c2ccc3ncsc3c2)c1Cl | 47* | 5 | 5 | 4 | 9 | -1 | 36*
COc1ccc(C(=O)Nc2nnc(SCC(=O)NC3CCCC3)s2)c(OC)c1 | -6 | 3 | 3 | -3 | -1 | 19 | ·
CCc1noc(C)c1C(=O)OCC(=O)NCc1ccccc1 | -2 | 2 | 7 | 5 | 16 | 6 | ·
CC1CC1C(=O)OCC(=O)Nc1cccc(S(=O)(=O)NC2=NCCCCC2)c1 (stereo not drawn) | 34* | 5 | 4 | 6 | 8 | 3 | 20
O=C(COC(=O)c1ccc(O)cc1)Nc1ncc(Cl)cc1Cl | 38* | 8 | 2 | -1 | 2 | -11 | 29
COC(=O)c1cc2c(c3c4cc(F)ccc4n(S(=O)(=O)c4cccc(C)c4)c13)C(=O)N(Cc1ccco1)C2 | · | · | · | · | 4 | 2 | ·
CC(C)(C)OC(=O)C[C@H]1C/C=C\C[C@@H](CC(=O)N[C@H](CO)Cc2ccccc2)C(=O)NC[C@H](c2ccccc2)OC1=O | 52* | 3 | 10 | 0 | -11 | -3 | 8
COc1ccc(CCNC(=O)COC(=O)c2cccs2)cc1 | 44* | · | -1 | 1 | 12 | -19 | 34*
CCOC(=O)C1=CCN(S(=O)(=O)c2ccccc2Br)C1c1cccc(F)c1 (stereo not drawn) | · | · | · | · | 18 | 7 | ·
COc1ccc(NC(=O)N(C)C[C@H]2OCc3cnnn3CCCC(=O)N([C@H](C)CO)C[C@@H]2C)c(OC)c1 | · | · | · | · | -8 | 5 | ·
COc1ccc(C(=O)NNC(=S)NC(=O)c2cccc([N+](=O)[O-])c2)cc1 | 6 | 3 | 7 | -3 | -1 | -5 | ·
CCCn1nc(NS(=O)(=O)c2cccc3nonc23)c2cc3cc(C)ccc3nc21 | 11 | 17 | 8 | 9 | -5 | 6 | ·
COc1cc(/C=C2\C(=O)ON=C2c2ccccc2)cc(Cl)c1O | 33* | 2 | 0 | -8 | -3 | -7 | 47*
COc1ccccc1/C=C/C(=O)OCC(=O)NC1CC1 | 64* | · | 3 | 8 | -1 | -7 | 64*
